pIC50: −log10 of the molar value.
Legend:
[1] = Inhibition of recombinant HIV1 HXB2 reverse transcriptase RDDP activity assessed as reduction in biotin/digoxin-dU incorporation into polirA-oligodU template primer measured after 30 mins by ELISA; set-up: species or system HIV-1 M:B_HXB2R
Procedure, shortened: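 Purified recombinant HIV-1 RT (HXB2 clone), 3 U, incubated with compounds over a concentration range and poly(rA)-oligo(dU). Biotin- and digoxin-labelled dU (equimolar) incorporated at 37 °C for 30 min, stopped with 0.5 M EDTA. Product captured on streptavidin-coated plates and detected with peroxidase-tagged anti-digoxin antibody. Absorbance read at 570 nm against 690 nm reference. IC50 from linear regression of dose-response curves.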

[2] = Cytotoxicity against human PBMC assessed as reduction in cell viability after 72 hrs by XTT assay; type: tissue-based
Procedure, shortened: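 Primary human PBMCs, 2×10^4 cells/well, exposed to compounds at several concentrations for 72 h. XTT (5 mg/mL) with 0.01 % PMS in DMEM then added for 4 h at 37 °C. Absorbance read at 492 and 620 nm. CC50 obtained by linear regression of dose-response curves.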

[3] = Protection index, ratio of azidothymidine CC50 to test compound CC50 for human PBMC; type: ADME, tissue-based; conditions: read-out: PI
[4] = tested on: HIV1 HXB2 reverse transcriptase RDDP activity; test: Selectivity index, ratio of CC50 for human PBMC to IC50 for inhibition of recombinant HIV1 HXB2 reverse transcriptase RDDP activity; type: toxicity; conditions: read-out: Ratio CC50/IC50

Compound | pIC50 [1] | CC50 at 72 h [2] [µM] | selectivity ratio [3] | selectivity ratio [4]
Cc1ccc2c(c1)c(=O)c(C(=O)NCc1ccc(Cl)cc1)cn2[C@@H]1O[C@H](CO)[C@@H](O)[C@H]1O | 5.37 | > 1000 | > 10 | 
O=C(OC[C@H]1O[C@@H](n2cc(C(=O)NC3CCCCC3)c(=O)c3cc(Cl)ccc32)[C@H](OC(=O)c2ccccc2)[C@@H]1OC(=O)c1ccccc1)c1ccccc1 | 5.07 | > 1000 | > 10 | 
Cc1cn([C@H]2C[C@H](N=[N+]=[N-])[C@@H](CO)O2)c(=O)[nH]c1=O [ZIDOVUDINE] | 7.30 | 126 |  | 
O=C(OC[C@H]1O[C@@H](n2cc(C(=O)NCc3ccc(Cl)cc3)c(=O)c3ccccc32)[C@H](OC(=O)c2ccccc2)[C@@H]1OC(=O)c1ccccc1)c1ccccc1 | 5.85 | 1490 | > 10 | 998
O=C(NCc1ccc(Cl)cc1)c1cn([C@@H]2O[C@H](CO)[C@@H](O)[C@H]2O)c2ccc(F)cc2c1=O | 5.41 | > 1000 | > 10 | 
O=C(Nc1ccccc1)c1cn([C@@H]2O[C@H](CO)[C@@H](O)[C@H]2O)c2ccc(Cl)cc2c1=O | 5.59 | > 1000 | > 10 | 
O=C(NC1CCCCC1)c1cn([C@@H]2O[C@H](CO)[C@@H](O)[C@H]2O)c2ccc(Cl)cc2c1=O | 4.65 | > 1000 | > 10 | 
O=C(Nc1ccc(Cl)cc1)c1cn([C@@H]2O[C@H](CO)[C@@H](O)[C@H]2O)c2ccc(Cl)cc2c1=O | 5.10 | > 1000 | > 10 | 
O=C(NCc1ccc(Cl)cc1)c1cn([C@@H]2O[C@H](CO)[C@@H](O)[C@H]2O)c2ccc(C(F)(F)F)cc2c1=O | 5.41 | > 1000 | > 10 | 
O=C(NCc1ccc(Cl)cc1)c1cn([C@@H]2O[C@H](CO)[C@@H](O)[C@H]2O)c2ccccc2c1=O | 4.53 | > 1000 | > 10 | 
O=C(OC[C@H]1O[C@@H](n2cc(C(=O)NCc3ccc(Cl)cc3)c(=O)c3cc(C(F)(F)F)ccc32)[C@H](OC(=O)c2ccccc2)[C@@H]1OC(=O)c1ccccc1)c1ccccc1 | 5.54 | > 1000 | > 10 | 
COc1ccc(NC(=O)c2cn([C@@H]3O[C@H](CO)[C@@H](O)[C@H]3O)c3ccc(Cl)cc3c2=O)cc1 | 5.47 | > 1000 | > 10 | 
O=C(NCc1ccc(Cl)cc1)c1cn([C@@H]2O[C@H](CO)[C@@H](O)[C@H]2O)c2ccc(Cl)cc2c1=O | 4.74 | > 1000 | > 10 | 
O=C(Nc1ccc(F)cc1)c1cn([C@@H]2O[C@H](CO)[C@@H](O)[C@H]2O)c2ccc(Cl)cc2c1=O | 5.24 | > 1000 | > 10 | 

The next lines start with results.

pIC50 [1] | Compound | CC50 at 72 h [2] [µM] | selectivity ratio [3] | selectivity ratio [4]
5.80 | Cc1ccc2c(c1)c(=O)c(C(=O)NCc1ccc(Cl)cc1)cn2[C@@H]1O[C@H](COC(=O)c2ccccc2)[C@@H](OC(=O)c2ccccc2)[C@H]1OC(=O)c1ccccc1 | 1390 | > 10 | 830
5.55 | O=C(OC[C@H]1O[C@@H](n2cc(C(=O)NCc3ccc(Cl)cc3)c(=O)c3cc(F)ccc32)[C@H](OC(=O)c2ccccc2)[C@@H]1OC(=O)c1ccccc1)c1ccccc1 | > 1000 | > 10 | 
5.00 | O=C(OC[C@H]1O[C@@H](n2cc(C(=O)Nc3ccc(Cl)cc3)c(=O)c3cc(Cl)ccc32)[C@H](OC(=O)c2ccccc2)[C@@H]1OC(=O)c1ccccc1)c1ccccc1 | > 1000 | > 10 | 
5.06 | O=C(OC[C@H]1O[C@@H](n2cc(C(=O)NCc3ccc(Cl)cc3)c(=O)c3cc(Cl)ccc32)[C@H](OC(=O)c2ccccc2)[C@@H]1OC(=O)c1ccccc1)c1ccccc1 | > 1000 | > 10 | 
5.14 | O=C(OC[C@H]1O[C@@H](n2cc(C(=O)Nc3ccc(F)cc3)c(=O)c3cc(Cl)ccc32)[C@H](OC(=O)c2ccccc2)[C@@H]1OC(=O)c1ccccc1)c1ccccc1 | > 1000 | > 10 | 
4.78 | Cc1ccc(NC(=O)c2cn([C@@H]3O[C@H](COC(=O)c4ccccc4)[C@@H](OC(=O)c4ccccc4)[C@H]3OC(=O)c3ccccc3)c3ccc(Cl)cc3c2=O)cc1 | > 1000 | > 10 | 
5.17 | COc1ccc(NC(=O)c2cn([C@@H]3O[C@H](COC(=O)c4ccccc4)[C@@H](OC(=O)c4ccccc4)[C@H]3OC(=O)c3ccccc3)c3ccc(Cl)cc3c2=O)cc1 | > 1000 | > 10 | 
4.71 | O=C(OC[C@H]1O[C@@H](n2cc(C(=O)Nc3ccccc3)c(=O)c3cc(Cl)ccc32)[C@H](OC(=O)c2ccccc2)[C@@H]1OC(=O)c1ccccc1)c1ccccc1 | > 1000 | > 10 | 

— ChEMBL document CHEMBL4765283, “Design, synthesis, in vitro and in silico studies of novel 4-oxoquinoline ribonucleoside derivatives as HIV-1 reverse transcriptase inhibitors” (Eur J Med Chem, 2020)
